Assay results published in ChEMBL document CHEMBL4765368, “Structure guided design and synthesis of furyl thiazolidinedione derivatives as inhibitors of GLUT 1 and GLUT 4, and evaluation of their anti-leukemic potential” (Eur J Med Chem, 2020).

Test system: HS27
Test: Cytotoxicity against human HS27 cells assessed as cell death at 100 uM measured after 48 hrs by Hoechst 33342/propidium iodide staining based imaging analysis relative to control
Settings: hs27, 48 h
Outline: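 HS-27 fibroblasts in DMEM with 10% FBS and penicillin/streptomycin at 37 °C, 5% CO2, seeded at 3,000 cells/well. Treated 48 h with DMSO-dissolved compound (0.5–100 µM range) in quadruplicate. Hoechst 33342 and PI were added 2 h before imaging, and Hoechst/PI-colocalised nuclei were scored as dead. Controls were DMSO vehicle, H2O2 and untreated cells.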

With `O=C(CN1C(=O)S/C(=C/c2ccco2)C1=O)Nc1ccc(Cl)c(Cl)c1` the Activity was 27.32%.
